The chains are these.
B1: Osa-1-4 twister ribozyme (parent)
chain: CCGCCUAACACUGCCAAUGCCGGUCCCAAGCCCGGAUAAAAGUGGAGGGGGCGG

In this data set the parent is B1. Description: self-cleavage, relative activity (ratio to wild type); higher = more cleavage; co-transcriptional. A digest of the protocol: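 The 48 positions downstream of the cleavage site in a DNA template for a 54-nucleotide Oryza sativa twister ribozyme carried 97 % wild-type base and 1 % of each other base. After in vitro transcription (2 h, 37 °C) with co-transcriptional self-cleavage, the RNA was reverse-transcribed with a template-switching oligonucleotide, PCR-amplified and deep-sequenced. Relative activity is the fraction cleaved, judged by reads with or without upstream sequence and normalised to wild type.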
For the variant A29U U24C, the self-cleavage is 0.06.

Take A29U U24A: the self-cleavage amounted to 0.32.

As for A29U U24G, the self-cleavage was found to be 0.01.

On to A29U C11G, for which the self-cleavage stood at 0.04.

In the case of A29U C11U, the self-cleavage amounted to 0.08.

Consider A29U C11A, for which the self-cleavage was 0.05.

As to A29G G51C, the self-cleavage was found to be 0.05.

For A29G G51A, the self-cleavage was 0.1.

For A29G G51U, the self-cleavage turned out to be 0.06.

For G30U G48C, the self-cleavage is 0.02.

For the variant G30U G48U, the self-cleavage is 0.02.

Turning to G30U G48A, the self-cleavage was found to be 0.02.

In the case of A29G G48U, the self-cleavage is 0.03.

In the case of A29G G48A, the self-cleavage is 0.04.

Turning to A29G G48C, the self-cleavage was 0.04.

For A29U C52G, the self-cleavage stood at 0.12.

A29U C52A: the self-cleavage turned out to be 0.08.

Consider A29U C52U, for which the self-cleavage is 0.19.

Take G30A U18A: the self-cleavage came to 0.07.

As to G30A U18C, the self-cleavage was 0.04.

With G30A U18G, the self-cleavage was determined as 0.06.

Turning to A29U C26A, the self-cleavage is 0.03.

Take A29U C26G: the self-cleavage turned out to be 0.05.

A29U C26U: the self-cleavage came out at 0.07.

With G30C G51C, the self-cleavage amounted to 0.03.

G30C G51U: the self-cleavage was determined as 0.03.

With G30C G51A, the self-cleavage stood at 0.05.

Regarding A29U A46G, the self-cleavage is 0.04.

Take A29U A46C: the self-cleavage worked out at 0.02.

Take A29U A46U: the self-cleavage amounted to 0.04.

On to G30A G47A, for which the self-cleavage worked out at 0.03.

Take G30A G47C: the self-cleavage amounted to 0.02.

For the variant G30A G47U, the self-cleavage was 0.02.

Regarding A29G U37C, the self-cleavage came to 0.28.

A29G U37A: the self-cleavage was 0.32.

With A29G U37G, the self-cleavage turned out to be 0.44.

Take A29U C14A: the self-cleavage stood at 0.03.

In the case of A29U C14U, the self-cleavage is 0.05.

Take A29U C14G: the self-cleavage worked out at 0.04.

Turning to G30A G44C, the self-cleavage stood at 0.04.

Take G30A G44A: the self-cleavage came to 0.04.

With G30A G44U, the self-cleavage amounted to 0.04.

G30C G35A: the self-cleavage stood at 0.05.

On to G30C G35C, for which the self-cleavage is 0.04.

As for G30C G35U, the self-cleavage is 0.04.

As to A29U C31G, the self-cleavage worked out at 0.03.

For the variant A29U C31A, the self-cleavage stood at 0.02.

With A29U C31U, the self-cleavage came to 0.06.

Turning to G30C G50C, the self-cleavage was 0.05.

With G30C G50A, the self-cleavage came to 0.04.

On to G30C G50U, for which the self-cleavage was determined as 0.05.

For G30U G51C, the self-cleavage came to 0.03.

For G30U G51A, the self-cleavage was determined as 0.05.

As for G30U G51U, the self-cleavage is 0.03.

For G30A G35C, the self-cleavage turned out to be 0.03.

For the variant G30A G35U, the self-cleavage was found to be 0.04.

Turning to G30A G35A, the self-cleavage turned out to be 0.05.

In the case of A29U U43A, the self-cleavage is 0.06.

Take A29U U43G: the self-cleavage is 0.08.

Consider A29U U43C, for which the self-cleavage is 0.06.

In the case of G30C U43A, the self-cleavage worked out at 0.05.

In the case of G30C U43G, the self-cleavage stood at 0.05.

Take G30C U43C: the self-cleavage amounted to 0.04.

Take A29G G35U: the self-cleavage was 0.16.

Regarding A29G G35A, the self-cleavage was found to be 0.24.

Regarding A29G G35C, the self-cleavage came out at 0.05.

A29G G30C: the self-cleavage came to 0.03.

As to A29G G30U, the self-cleavage stood at 0.04.

Regarding A29G G30A, the self-cleavage was determined as 0.05.

As to G30U G50U, the self-cleavage turned out to be 0.05.

In the case of G30U G50A, the self-cleavage was 0.03.

Regarding G30U G50C, the self-cleavage is 0.05.

As for A29U C21U, the self-cleavage is 0.15.

For A29U C21G, the self-cleavage was determined as 0.04.

Take A29U C21A: the self-cleavage worked out at 0.05.

For the variant A29G G54U, the self-cleavage is 0.37.

As for A29G G54A, the self-cleavage was 0.15.

Turning to A29G G54C, the self-cleavage was 0.08.

As for G30A U12G, the self-cleavage is 0.02.

On to G30A U12A, for which the self-cleavage is 0.03.

Turning to G30A U12C, the self-cleavage came out at 0.03.

For G30C G48U, the self-cleavage came to 0.02.

For G30C G48A, the self-cleavage came to 0.02.

In the case of G30C G48C, the self-cleavage turned out to be 0.02.

Turning to G30C G44A, the self-cleavage was 0.03.

As to G30C G44C, the self-cleavage was determined as 0.04.

For the variant G30C G44U, the self-cleavage was determined as 0.04.

In the case of G30A G51C, the self-cleavage came out at 0.02.

Consider G30A G51A, for which the self-cleavage turned out to be 0.04.

G30A G51U: the self-cleavage is 0.04.

On to A29U G49C, for which the self-cleavage came out at 0.04.

On to A29U G49U, for which the self-cleavage was 0.02.

Regarding A29U G49A, the self-cleavage stood at 0.03.

Take A29G G47U: the self-cleavage is 0.03.

Regarding A29G G47A, the self-cleavage amounted to 0.05.

As for A29G G47C, the self-cleavage is 0.03.

As to A29U G48C, the self-cleavage amounted to 0.03.

In the case of A29U G48A, the self-cleavage is 0.03.

A29U G48U: the self-cleavage was 0.03.

On to A29U C27A, for which the self-cleavage stood at 0.03.

A29U C27U: the self-cleavage amounted to 0.08.

In the case of A29U C27G, the self-cleavage worked out at 0.05.

Turning to A29G U12G, the self-cleavage was determined as 0.04.

As to A29G U12A, the self-cleavage stood at 0.1.

Regarding A29G U12C, the self-cleavage came out at 0.08.

A29U C32A: the self-cleavage worked out at 0.04.

Regarding A29U C32U, the self-cleavage was found to be 0.03.

For the variant A29U C32G, the self-cleavage is 0.03.

On to A29U G45C, for which the self-cleavage turned out to be 0.03.

Consider A29U G45U, for which the self-cleavage is 0.03.

As for A29U G45A, the self-cleavage was 0.03.

Consider G30U G34C, for which the self-cleavage was determined as 0.05.

For the variant G30U G34A, the self-cleavage stood at 0.04.

For G30U G34U, the self-cleavage amounted to 0.04.

G30C G34U: the self-cleavage was found to be 0.04.

As for G30C G34A, the self-cleavage amounted to 0.07.

Consider G30C G34C, for which the self-cleavage was 0.04.

Take A29G U24G: the self-cleavage is 0.02.

Take A29G U24C: the self-cleavage amounted to 0.08.

For the variant A29G U24A, the self-cleavage came to 0.07.

G30A G53A: the self-cleavage came out at 0.03.

With G30A G53C, the self-cleavage was determined as 0.03.

Turning to G30A G53U, the self-cleavage was determined as 0.04.

For the variant G30U G53U, the self-cleavage was 0.04.

As to G30U G53C, the self-cleavage turned out to be 0.03.

In the case of G30U G53A, the self-cleavage stood at 0.04.

As to G30C G45C, the self-cleavage came to 0.02.

Turning to G30C G45A, the self-cleavage was found to be 0.03.

In the case of G30C G45U, the self-cleavage worked out at 0.02.

In the case of G30A G50C, the self-cleavage stood at 0.04.

With G30A G50U, the self-cleavage turned out to be 0.04.

For the variant G30A G50A, the self-cleavage was determined as 0.04.

In the case of A29U G30U, the self-cleavage was found to be 0.03.

Regarding A29U G30C, the self-cleavage is 0.02.

On to A29U G30A, for which the self-cleavage stood at 0.03.

For G30A G49A, the self-cleavage stood at 0.02.

For G30A G49C, the self-cleavage was found to be 0.02.

As to G30A G49U, the self-cleavage turned out to be 0.03.

Turning to G30C U24C, the self-cleavage turned out to be 0.04.

G30C U24A: the self-cleavage worked out at 0.03.

G30C U24G: the self-cleavage was 0.01.

As to A29U G13A, the self-cleavage came to 0.04.

Turning to A29U G13U, the self-cleavage is 0.02.

As to A29U G13C, the self-cleavage came out at 0.01.

With A29G G53C, the self-cleavage stood at 0.06.

For A29G G53A, the self-cleavage amounted to 0.07.

A29G G53U: the self-cleavage turned out to be 0.07.

Turning to A29U G53A, the self-cleavage was determined as 0.07.

A29U G53C: the self-cleavage was determined as 0.04.

Turning to A29U G53U, the self-cleavage turned out to be 0.06.

On to A29U A36U, for which the self-cleavage amounted to 0.17.

On to A29U A36G, for which the self-cleavage came out at 0.24.

For A29U A36C, the self-cleavage was found to be 0.03.

For the variant A29U G35U, the self-cleavage worked out at 0.09.

For A29U G35A, the self-cleavage amounted to 0.11.

As to A29U G35C, the self-cleavage was found to be 0.04.

Turning to G30U G54A, the self-cleavage was 0.03.

As for G30U G54C, the self-cleavage turned out to be 0.03.

Take G30U G54U: the self-cleavage was found to be 0.05.

A29U G50C: the self-cleavage came to 0.04.

For the variant A29U G50A, the self-cleavage amounted to 0.13.

As for A29U G50U, the self-cleavage was found to be 0.09.

Take A29G G42A: the self-cleavage stood at 0.06.

In the case of A29G G42U, the self-cleavage is 0.04.

As for A29G G42C, the self-cleavage amounted to 0.06.

On to A29U G23U, for which the self-cleavage was 0.03.

As to A29U G23C, the self-cleavage worked out at 0.03.
